Source: ChEMBL document CHEMBL3232844, “Synthesis and structure activity relationships of schweinfurthin indoles” (2014)

Assays:
Assay type in all cases: functional
[1] = Cytotoxicity against human OVCAR4 cells
Procedure, shortened: (§1)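 Tested in a 60-cell-line human tumor panel screen; the read-out is growth inhibition, reported as GI50 for each cell line.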

SK-OV-3 = experiment: Cytotoxicity against human SKOV3 cells; procedure, shortened: as §1
MCF7 = experiment: Cytotoxicity against human MCF7 cells; procedure, shortened: as §1
MDA-MB-435 = experiment: Cytotoxicity against human MDA-MB-435 cells; procedure, shortened: as §1
T47D = experiment: Cytotoxicity against human T47D cells
Procedure, shortened: (§2)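 Cell line run as part of the 60-cell-line screening panel; growth inhibition was reported as a GI50 for each line.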

[2] = Cytotoxicity against human UACC257 cells; procedure, shortened: as §2
U-251 = experiment: Cytotoxicity against human U251 cells; procedure, shortened: as §2
SF-539 = experiment: Cytotoxicity against human SF539 cells; procedure, shortened: as §1
NCI-H460 = experiment: Cytotoxicity against human NCI-H460 cells; procedure, shortened: as §1
SNB-75 = experiment: Cytotoxicity against human SNB75 cells; procedure, shortened: as §2
DU-145 = experiment: Cytotoxicity against human DU145 cells; procedure, shortened: as §1
NCI-H322M = experiment: Cytotoxicity against human NCI-H322M cells; procedure, shortened: as §1
A549 = experiment: Cytotoxicity against human A549 cells; procedure, shortened: as §1
ACHN = experiment: Cytotoxicity against human ACHN cells; procedure, shortened: as §1
MDA-MB-231 = experiment: Cytotoxicity against human MDA-MB-231 cells; procedure, shortened: as §1
[3] = Cytotoxicity against human OVCAR5 cells; procedure, shortened: as §1
COLO 205 = experiment: Cytotoxicity against human COLO205 cells; procedure, shortened: as §1
IGROV-1 = experiment: Cytotoxicity against human IGROV1 cells; procedure, shortened: as §1
PC-3 = experiment: Cytotoxicity against human PC3 cells; procedure, shortened: as §1
BT-549 = experiment: Cytotoxicity against human BT549 cells; procedure, shortened: as §1
HOP-62 = experiment: Cytotoxicity against human HOP62 cells; procedure, shortened: as §1
HCT-116 = experiment: Cytotoxicity against human HCT116 cells; procedure, shortened: as §1
[4] = read-out: pLC50 (the source's name) (converted)

Question: With `COc1cc(/C=C/c2cc(O)c3cc[nH]c3c2)cc2c1O[C@]1(C)CC[C@@H](O)C(C)(C)[C@H]1C2` as the molecule, how does the GI50 ([1]; OVCAR-4) read?
Answer: 3.31 µM

Question: And the CC50 ([1]; OVCAR-4, read-out: pLC50 (the source's name) (converted))?
Answer: > 100 µM

Question: And the TGI ([1]; OVCAR-4, read-out: pTGI (converted))?
Answer: 34.7 µM

Question: What about the GI50 (SK-OV-3) of the same molecule?
Answer: 1.51 µM

Question: What about the LC50 (SK-OV-3) of the same molecule?
Answer: > 100 µM

Question: And the TGI (SK-OV-3; read-out: pTGI (converted))?
Answer: 10 µM

Question: And the GI50 (MCF7)?
Answer: 1.29 µM

Question: And the LC50 (MCF7)?
Answer: 51.3 µM

Question: And the TGI (MCF7; read-out: pTGI (converted))?
Answer: 20.4 µM

Question: And the GI50 (MDA-MB-435)?
Answer: 0.933 µM

Question: What about the CC50 (MDA-MB-435; [4]) of the same molecule?
Answer: 85.1 µM

Question: And the TGI (MDA-MB-435; read-out: pTGI (converted))?
Answer: 11.2 µM

Question: What about the GI50 (T47D) of the same molecule?
Answer: 5.01 µM

Question: And the CC50 (T47D; [4])?
Answer: 83.2 µM

Question: And the TGI (T47D; read-out: pTGI (converted))?
Answer: 22.4 µM

Question: What about the GI50 ([2]; UACC-257) of the same molecule?
Answer: 2.34 µM

Question: What about the CC50 ([2]; UACC-257, read-out: pLC50 (the source's name) (converted)) of the same molecule?
Answer: 28.8 µM

Question: And the TGI ([2]; UACC-257, read-out: pTGI (converted))?
Answer: 8.32 µM

Question: And the GI50 (U-251)?
Answer: 0.479 µM

Question: What about the CC50 (U-251; [4]) of the same molecule?
Answer: > 100 µM

Question: And the TGI (U-251; read-out: pTGI (converted))?
Answer: 13.8 µM

Question: And the GI50 (SF-539)?
Answer: 0.257 µM

Question: What about the TGI (SF-539; read-out: pTGI (converted)) of the same molecule?
Answer: 1.23 µM

Question: What about the GI50 (NCI-H460) of the same molecule?
Answer: 0.871 µM

Question: And the CC50 (NCI-H460; [4])?
Answer: 5.37 µM

Question: What about the TGI (NCI-H460; read-out: pTGI (converted)) of the same molecule?
Answer: 2.29 µM

Question: And the GI50 (SNB-75)?
Answer: 0.269 µM

Question: What about the CC50 (SNB-75; [4]) of the same molecule?
Answer: > 100 µM

Question: And the TGI (SNB-75; read-out: pTGI (converted))?
Answer: 4.57 µM

Question: And the GI50 (DU-145)?
Answer: 1.15 µM

Question: And the LC50 (50% lethal concentration) (DU-145)?
Answer: 25.1 µM

Question: What about the TGI (DU-145; read-out: pTGI (converted)) of the same molecule?
Answer: 6.76 µM

Question: What about the GI50 (NCI-H322M) of the same molecule?
Answer: 3.47 µM

Question: And the CC50 (NCI-H322M; [4])?
Answer: > 100 µM

Question: And the TGI (NCI-H322M; read-out: pTGI (converted))?
Answer: 25.1 µM

Question: And the GI50 (A549)?
Answer: 1.48 µM

Question: What about the TGI (A549; read-out: pTGI (converted)) of the same molecule?
Answer: 3.72 µM

Question: What about the GI50 (ACHN) of the same molecule?
Answer: 1.1 µM

Question: What about the LC50 (concentration killing 50% of cells) (ACHN) of the same molecule?
Answer: > 100 µM

Question: And the TGI (ACHN; read-out: pTGI (converted))?
Answer: 14.1 µM

Question: What about the GI50 (MDA-MB-231) of the same molecule?
Answer: 1.82 µM

Question: And the LC50 (MDA-MB-231)?
Answer: > 100 µM

Question: And the TGI (MDA-MB-231; read-out: pTGI (converted))?
Answer: 20.9 µM

Question: And the GI50 ([3]; OVCAR-5)?
Answer: 7.41 µM

Question: What about the CC50 ([3]; OVCAR-5, read-out: pLC50 (the source's name) (converted)) of the same molecule?
Answer: > 100 µM

Question: What about the TGI ([3]; OVCAR-5, read-out: pTGI (converted)) of the same molecule?
Answer: 41.7 µM

Question: What about the GI50 (COLO 205) of the same molecule?
Answer: 1.26 µM

Question: What about the CC50 (COLO 205; [4]) of the same molecule?
Answer: 11.5 µM

Question: What about the TGI (COLO 205; read-out: pTGI (converted)) of the same molecule?
Answer: 3.39 µM

Question: And the GI50 (IGROV-1)?
Answer: 2.29 µM

Question: And the CC50 (IGROV-1; [4])?
Answer: 60.3 µM

Question: And the TGI (IGROV-1; read-out: pTGI (converted))?
Answer: 10.2 µM

Question: And the GI50 (PC-3)?
Answer: 0.631 µM

Question: And the LC50 (PC-3)?
Answer: > 100 µM

Question: And the TGI (PC-3; read-out: pTGI (converted))?
Answer: 38 µM

Question: And the GI50 (BT-549)?
Answer: 0.178 µM

Question: And the CC50 (BT-549; [4])?
Answer: 95.5 µM

Question: And the TGI (BT-549; read-out: pTGI (converted))?
Answer: 4.57 µM

Question: And the GI50 (HOP-62)?
Answer: 1.91 µM

Question: What about the CC50 (HOP-62; [4]) of the same molecule?
Answer: > 100 µM

Question: What about the TGI (HOP-62; read-out: pTGI (converted)) of the same molecule?
Answer: 8.13 µM

Question: What about the GI50 (HCT-116) of the same molecule?
Answer: 0.912 µM

Question: What about the CC50 (HCT-116; [4]) of the same molecule?
Answer: 6.03 µM

Question: And the TGI (HCT-116; read-out: pTGI (converted))?
Answer: 2.45 µM
